Legend:
[1] = system: Human immunodeficiency virus 2; experiment: Antiviral activity against HIV2 ROD infected in human MT4 cells assessed as reduction in virus induced cytopathic effect measured after 5 days by MTT assay; type: functional, organism-based; settings: Human immunodeficiency virus 2, ROD, MT4, 120 h
Procedure, shortened: (§1)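 MT-4 cells were infected with HIV-1 IIIB or HIV-2 ROD, and cell viability was read by MTT. […] Each value was run in at least triplicate and averaged from at least three independent experiments.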

[2] = Cytotoxicity against human MT4 cells assessed as reduction in cell viability incubated for 5 days by MTT assay; type: toxicity, cell-based; settings: MT4 cells, time 5 day
Procedure, shortened: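 Uninfected MT-4 cells were exposed to compound, and viability was read by the MTT method. […] Each value was run in at least triplicate and averaged from at least three independent experiments.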

[3] = system: Human immunodeficiency virus 1; experiment: Antiviral activity against HIV1 IIIB infected in human MT4 cells assessed as reduction in virus induced cytopathic effect measured after 5 days by MTT assay; type: functional, organism-based; settings: Human immunodeficiency virus 1, IIIB, MT4, 120 h; procedure, shortened: as §1
[4] = Selectivity index, ratio of CC50 for cytotoxicity against human MT4 cells to EC50 for antiviral activity against HIV1 IIIB infected in human MT4 cells; type: toxicity, cell-based; settings: read-out: Ratio CC50/EC50
Procedure, shortened: (§2)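 SI is CC50 divided by EC50. CC50 comes from MTT viability of uninfected MT-4 cells. EC50 comes from MTT-read protection of MT-4 cells infected with HIV-1 IIIB or HIV-2 ROD. Each value was run in at least triplicate.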

[5] = Selectivity ratio of EC50 for antiviral activity against HIV1 IIIB infected in human MT4 cells to EC50 for antiviral activity against HIV2 ROD infected in human MT4 cells; type: toxicity, cell-based
Procedure, shortened: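 Ratio is EC50 against HIV-1 IIIB divided by EC50 against HIV-2 ROD. Both EC50 values come from MTT-read protection of infected MT-4 cells.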

[6] = Selectivity index, ratio of CC50 for cytotoxicity against human MT4 cells to EC50 for antiviral activity against HIV2 ROD infected in human MT4 cells; type: toxicity, cell-based; settings: read-out: Ratio CC50/EC50; procedure, shortened: as §2

Row | Compound | EC50 [1] [µM] | CC50 at 120 h [2] [µM] | EC50 [3] [µM] | selectivity ratio [4] | Ratio EC50 [5] | selectivity ratio [6]
1 | COc1ccc(N(C)C(=O)[C@H](Cc2ccccc2)NC(=O)Cn2ccc(NC(=O)c3ccc(Br)cc3)cc2=O)cc1 | > 23.5 | 23.5 | > 23.5 |  |  | 
2 | COc1ccc(N(C)C(=O)[C@H](Cc2ccccc2)NC(=O)CN2CCN(C(=O)c3ccc(NS(C)(=O)=O)cc3)CC2=O)cc1 |  | > 201 |  | > 1.05 | < 0.96 | 
3 | COc1ccc(N(C)C(=O)[C@H](Cc2ccccc2)NC(=O)CN2CCN(C(=O)Cc3c[nH]c4ccc(Br)cc34)CC2=O)cc1 | > 16.4 | 16.4 | > 16.4 | < 1 |  | < 1
4 | O=C(CN1CCN(S(=O)(=O)c2ccc([N+](=O)[O-])cc2)CC1)N[C@@H](Cc1ccccc1)c1nc2ccccc2c(=O)n1-c1ccc(S(=O)(=O)N2CCS(=O)(=O)CC2)cc1 | 0.73 | > 145 | 12.6 | > 11.5 |  | > 198
5 | COc1ccc(N(C)C(=O)[C@H](Cc2cc(F)cc(F)c2)NC(=O)CN(Cc2ccc(F)cc2)C(=O)Cc2cccc3ccccc23)cc1 | 5.87 | > 191 |  |  | > 32.6 | > 33
6 | COc1ccc(N(C)C(=O)[C@H](Cc2ccccc2)NC(=O)CN2CCN(C(=O)Cc3c[nH]c4ccc(O)cc34)CC2=O)cc1 |  | > 209 |  | > 1.06 | 1.06 | > 1.12
7 | COc1ccc(-n2c(SCCC3CCCCC3)nnc2[C@H](Cc2ccccc2)NC(=O)Cc2c(C)[nH]c3ccccc23)cc1 |  | > 206 |  |  |  | 
8 | COC(=O)C(C)(C)Sc1nnc([C@H](Cc2ccccc2)NC(=O)Cc2c(C)[nH]c3ccccc23)n1-c1ccc(OC)cc1 | > 22.6 | 22.6 | 2.88 | 8 | 0.13 | 
9 | COc1ccc(-n2c(SCc3ccc(B(O)O)cc3)nnc2[C@H](Cc2ccccc2)NC(=O)Cc2c(C)[nH]c3ccccc23)cc1 | > 20.8 | 20.8 | 2.71 | 8 | < 0.13 | 
10 | COc1ccc(-n2c(SCCCN3CCOCC3)nnc2[C@H](Cc2ccccc2)NC(=O)Cc2c(C)[nH]c3ccccc23)cc1 | 3.73 |  | 0.59 | 83 | 0.16 | 13
11 | COc1ccc(-n2c(SCc3ccncc3)nnc2[C@H](Cc2ccccc2)NC(=O)Cc2c(C)[nH]c3ccccc23)cc1 | 4.27 |  | 2.89 | 9 | 0.68 | 6
12 | COc1ccc(-n2c(SCCN3CCOCC3)nnc2[C@H](Cc2ccccc2)NC(=O)Cc2c(C)[nH]c3ccccc23)cc1 | 4.98 |  | 0.79 | 103 | 0.16 | 16
13 | COc1ccc(N(C)C(=O)[C@H](Cc2cc(F)cc(F)c2)NC(=O)CN2CCN(C(=O)c3ccc(NC(C)=O)cc3)CC2=O)cc1 |  | 196 |  | 1.11 | 0.92 | 1.02
14 | COc1ccc(N(C)C(=O)[C@H](Cc2ccccc2)NC(=O)CN2CCN(C(=O)c3ccc(NC(=O)C(F)(F)F)cc3)CC2=O)cc1 | 15 | > 195 |  | > 1.24 | 10.54 | > 13.1
15 | COc1ccc(N(C)C(=O)[C@H](Cc2cc(F)cc(F)c2)NC(=O)CN2CCN(C(=O)Cc3c[nH]c4ccc(O)cc34)CC2=O)cc1 | 49.6 | 132 |  | < 1 |  | 2.65
16 | COc1ccc(N(C)C(=O)[C@H](Cc2ccccc2)NC(=O)Cn2ccc(NC(=O)c3ccc(N)cc3)cc2=O)cc1 | 17.1 | 189 |  |  | > 11.04 | 11

Row | Compound | EC50 [1] [µM] | CC50 at 120 h [2] [µM] | EC50 [3] [µM] | selectivity ratio [4] | Ratio EC50 [5] | selectivity ratio [6]
17 | COc1ccc(-n2c(SCC#N)nnc2[C@H](Cc2ccccc2)NC(=O)Cc2c(C)[nH]c3ccccc23)cc1 | 2.69 |  | 0.59 | 163 | 0.22 | 36
18 | COc1ccc(N(C)C(=O)[C@H](Cc2ccccc2)NC(=O)CN2CCN(C(=O)c3ccc(NC(C)=O)cc3)CC2=O)cc1 |  | > 213 |  | > 1.05 | 1.1 | > 1.16
19 | COc1ccc(N(C)C(=O)[C@H](Cc2ccccc2)NC(=O)Cn2ccc(NC(=O)c3ccc(Cl)cc3)cc2=O)cc1 | > 25.5 | 25.5 | > 25.5 |  |  | 
20 | COc1ccc(N(C)C(=O)[C@H](Cc2cc(F)cc(F)c2)NC(=O)CN(Cc2ccc(C#N)cc2)C(=O)Cc2ccc3ccccc3c2)cc1 |  | > 189 |  |  | 1.17 | > 1
21 | COc1ccc(-n2c(SCCN(C)C)nnc2[C@H](Cc2ccccc2)NC(=O)Cc2c(C)[nH]c3ccccc23)cc1 | > 22.9 |  | 0.85 | 27 | < 0.04 | 
22 | COc1ccc(N(C)C(=O)[C@H](Cc2ccccc2)NC(=O)Cn2ccc(NC(=O)c3ccc4ccccc4c3)cc2=O)cc1 | > 27.6 | 27.6 | > 27.6 |  |  | 
23 | COc1ccc(N(C)C(=O)[C@H](Cc2cc(F)cc(F)c2)NC(=O)CN2CCN(C(=O)c3ccc(NS(C)(=O)=O)cc3)CC2=O)cc1 |  | > 190 |  | > 1.18 | 0.88 | > 1.04
24 | COc1ccc(-n2c(SCCC(F)(F)F)nnc2[C@H](Cc2ccccc2)NC(=O)Cc2c(C)[nH]c3ccccc23)cc1 | > 30.8 | 30.8 | 2.87 | 11 | < 0.09 | 
25 | COc1ccc(N(C)C(=O)[C@H](Cc2cc(F)cc(F)c2)NC(=O)CN(Cc2ccc(F)cc2)C(=O)Cc2ccc3ccccc3c2)cc1 |  | > 160 |  |  |  | 
26 | COc1ccc(-n2c(SCc3cccnc3)nnc2[C@H](Cc2ccccc2)NC(=O)Cc2c(C)[nH]c3ccccc23)cc1 | > 7.81 | 24 | 2.99 | 8 | < 0.38 | 
27 | COc1ccc(N(C)C(=O)[C@H](Cc2cc(F)cc(F)c2)NC(=O)CN(Cc2ccccc2)C(=O)Cc2ccc3ccccc3c2)cc1 | > 18.9 | 176 |  | < 1 |  | < 1
28 | COc1ccc(-n2c(SCCF)nnc2[C@H](Cc2ccccc2)NC(=O)Cc2c(C)[nH]c3ccccc23)cc1 | 4.07 |  | 1.24 | 20 | 0.3 | 6
29 | COc1ccc(N(C)C(=O)[C@H](Cc2ccccc2)NC(=O)Cn2ccc(NC(=O)c3ccc([N+](=O)[O-])cc3)cc2=O)cc1 | > 31.9 | 31.9 | > 31.9 |  |  | 
30 | COc1ccc(N(C)C(=O)[C@H](Cc2ccccc2)NC(=O)CN2CCN(C(=O)c3ccc(NC(=O)C4CC4)cc3)CC2=O)cc1 | 15 | 168 |  | < 1 | > 11.15 | 11.2
31 | COc1ccc(N(C)C(=O)[C@H](Cc2cc(F)cc(F)c2)NC(=O)CN(Cc2ccc(F)cc2)C(=O)Cc2c(C)[nH]c3ccccc23)cc1 | > 22.6 | 22.6 | 2.79 | 8 | < 0.12 | 
